Screens from PubChem BioAssay.
Hits are enriched below; roughly 2% of the tested compounds scored in any of these assays.
STEP inh: inhibitors of human striatal-enriched phosphatase STEP. P54829. recombinant STEP, OMFP fluorogenic substrate, fluorescence. inhibition, % at 20 µM. 360,000 tested, 0.25% active;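 active means inhibition at 20 µM, scaled per plate between control wells, above about 37%, limit read from the data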;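 further: 0% = DMSO with enzyme and substrate and 100% = substrate only without enzyme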
Target sequence (P54829 whole entry, looked up): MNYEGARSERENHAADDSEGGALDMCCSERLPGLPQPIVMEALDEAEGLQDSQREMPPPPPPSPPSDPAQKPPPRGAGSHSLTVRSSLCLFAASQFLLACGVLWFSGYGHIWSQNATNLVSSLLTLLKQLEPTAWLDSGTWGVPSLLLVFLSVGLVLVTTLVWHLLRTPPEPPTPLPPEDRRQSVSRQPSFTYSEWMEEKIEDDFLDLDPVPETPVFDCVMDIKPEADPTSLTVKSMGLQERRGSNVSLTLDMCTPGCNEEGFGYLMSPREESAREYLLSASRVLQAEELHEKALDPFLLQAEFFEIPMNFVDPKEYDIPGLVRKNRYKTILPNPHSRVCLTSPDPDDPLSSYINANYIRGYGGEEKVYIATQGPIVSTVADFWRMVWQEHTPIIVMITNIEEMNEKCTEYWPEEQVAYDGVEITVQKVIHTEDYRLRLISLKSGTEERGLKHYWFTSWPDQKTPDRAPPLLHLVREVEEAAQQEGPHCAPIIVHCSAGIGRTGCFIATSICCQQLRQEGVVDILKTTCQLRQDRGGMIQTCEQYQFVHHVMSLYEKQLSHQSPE
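Measure: Control-normalized % inhibition with plate pattern correction | Test system: STEP phosphatase, cell-free reaction | Medium: pH 6.0 Bis-Tris with DTT and Tween 20 | Technique: Fluorescence, 480/540 nm | Times: Reaction 20 min, ambient temperature | Doses: Single compound dose of 20 µM, 1% DMSO final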
Scp1 inh: inhibitors of human Scp-1 phosphatase | Q9GZU7 | Recombinant Scp1, phosphopeptide, malachite green phosphate absorbance | inhibition, % at 20 µM | 340,000 tested, 0.88% active | AID 493091;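 active means inhibition above about 50% at 20 µM, limit read from the data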;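 further: plate controls were DMSO wells with enzyme for no effect and wells lacking enzyme for full effect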
Target sequence (Q9GZU7 76-261 limits assumed): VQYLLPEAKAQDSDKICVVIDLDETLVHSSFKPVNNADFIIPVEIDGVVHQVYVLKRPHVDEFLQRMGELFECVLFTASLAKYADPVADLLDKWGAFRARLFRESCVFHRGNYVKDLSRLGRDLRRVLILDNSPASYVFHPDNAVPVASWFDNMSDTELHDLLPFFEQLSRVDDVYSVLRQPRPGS
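assay system = SCP-1 phosphatase catalytic domain, residues 76-261 | buffer or medium = 50 mM Tris acetate pH 5.5, 0.005% Tween-20, 10 mM MgCl2 | incubation = enzyme reaction 45 min at room temperature, colour 5 min, stabilisation 30 min | signal = Phosphate-binding colour reagent, absorbance read at 630 nm | measure = % inhibition at 20 µM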
DNMT1 block: blocks human DNA methyltransferase DNMT1. DNMT1 molecular beacon, Hinp1I cleavage, fluorescence. P26358. 360,000 tested, 0.83% active. inhibition (reported as % activation of signal), % at 10 µM. AID 588458; in the data active means inhibition above about 50%
LMPTP block: LMPTP (human) inhibition; recombinant LMPTP-A, OMFP fluorogenic substrate, fluorescence intensity; inhibition, % at 20 µM; 360,000 tested, 0.22% active;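 active means compounds that cut the enzyme signal by at least half of the control window in the single-dose screen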;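 further: plate controls were DMSO wells with enzyme plus substrate for no effect and substrate without enzyme for full effect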
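Test system: LMPTP-A phosphatase enzyme. Amount: LMPTP-A at 0.625 nM final in the reaction. Reagent: OMFP substrate, 400 µM final. Times: 50 min at room temperature. Signal: endpoint fluorescence intensity from OMFP dephosphorylation. Read-out basis: % inhibition. Benchmarks: no-enzyme and uninhibited controls.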
SUMO1 PPI mod: alters human SUMO1 binding to SIM partners. inhibition, % at 20 µM. 360,000 tested, 0.33% active. P63165. SUMO1 binding to a labelled peptide, TR-FRET, 1 h; in the data active means inhibition above about 37%
CSN inh: CSN deneddylation inhibition. Purified CSN, SCF-Nedd8-OG deneddylation, fluorescence polarization. inhibition, % at 12.5 µM. Q92905. 360,000 tested, 0.38% active;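 active means pattern-corrected inhibition above about 35%, with an unprinted fluorescence ratio check between 0.5 and 1.5, limit read from the data, passing the limit was not always enough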;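 further: 0% = enzyme with substrate and 100% = substrate without enzyme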
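Schedule: reaction 90 min, room temperature / Assay system: HEK293T-derived human Csn5 enzyme / Input: Csn5 at 0.24 nM final / Measure: inhibition of Csn5 cleavage, % / Control set: substrate-only high control, full reaction low control / Technique: fluorescence polarization of the substrate / Buffer or medium: Tris/NaCl/DTT buffer, pH 7.5 / Reagent: SCFSkp2-Nedd8OG substrate at 10 nM final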
Scp1 confirm: Scp-1 (human) inhibition, single-dose confirmed. shares compounds with Scp1 inh. recombinant SCP-1 catalytic domain, phosphate release, malachite green absorbance. inhibition, % at 20 µM. 2,500 tested, 61% active;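 further: plate controls were DMSO with enzyme for no effect and buffer wells lacking enzyme for full effect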
MG interference: counter-screen for Scp-1 inhibitors: colorimetric interference; shares compounds with Scp1 inh; Colorimetric interference counterscreen, malachite green absorbance 630 nm; apparent inhibition (interference), % at 20 µM; 2,500 tested, under 10 active;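 further: compounds added after enzyme reaction finished so only phosphate colour detection is probed; plate controls were DMSO wells with completed Scp-1 reaction for no effect and substrate wells lacking enzyme for full effect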
Scp-1 Tm shift: binds human Scp-1, shifting its melting temperature. shares compounds with Scp1 inh. Recombinant SCP1, Sypro Orange thermal shift Tm. thermal shift relative to vanadate control, % at 40 µM. 1,500 tested, 25% active. AID 540329;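 active means substances whose mean melting-temperature shift, as a percentage of the reference inhibitor's shift, reaches about 5.3%, limit read from the data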;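 further: 0% = Tm of DMSO wells and 100% = Tm with sodium orthovanadate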
Active calls of the source: *; · = not tested or not shown.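 How the source made its calls, unless noted: active means inhibition of at least 30% at 20 µM; inactive means the rest.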

SMILES	STEP inh	Scp1 inh	DNMT1 block	LMPTP block	SUMO1 PPI mod	CSN inh	Scp1 confirm	MG interference	Scp-1 Tm shift
COc1ccc(CCNC(=O)c2cc(-c3ccco3)nc3ccccc23)cc1	·	86.6*	·	·	·	·	72.7*	-6.2	4.5
C/C(=N/NC(=O)CSc1nc2ccccc2s1)c1ccncc1	-2.3	-10.8	-2.0	-0.3	0.2	1.3	·	·	·
C#CCn1c(=NC(=O)CN2C(=O)CCC2=O)sc2cccc(OC)c21	8.3	-2.7	19.2	-1.4	2.9	0.8	·	·	·
Cc1ccc(S(=O)(=O)C(C#N)c2nc3ccccc3nc2N2CC(C)OC(C)C2)cc1C (stereo not drawn)	-1.8	78.6*	-8.9	0.3	-8.9	-1.7	-13.1	-18.6	·
CC(Sc1nnc(C2CC2)n1Cc1ccccc1)C(=O)N1CCNC1=O (stereo not drawn)	-0.6	-0.2	-0.8	-1.6	4.8	-2.5	·	·	·
O=C(COC(=O)c1cc(Br)ccc1O)Nc1cccnc1Cl	-0.9	-7.6	-1.3	-0.3	-52.3	-0.2	·	·	·
COc1ccccc1NC(=O)COc1cccc2c1CCNC2=O	0.2	-5.8	0.7	-1.7	14.5	-0.6	·	·	·
Cc1ccccc1/C=N/n1c(-c2cc(-c3ccccc3)n[nH]2)n[nH]c1=S	0.9	-12.6	-0.3	-0.1	11.4	12.7	·	·	·
Cn1nnnc1Sc1ncnc2scc(-c3ccccc3C(F)(F)F)c12	-1.1	54.9*	8.0	-1.4	5.1	0.3	-15.7	-27.7	·
O=C(O)c1ccccc1-c1c2cc(I)c(=O)c(I)c-2oc2c(I)c(O)c(I)cc12	-75.0	77.2*	34.0	22.3	69.4*	-74.2	65.4*	-23.3	163.6*
Cc1ccc(NC2CCCN(C(=O)CCc3scnc3C)C2)cc1C (stereo not drawn)	-2.9	55.0*	0.2	1.4	1.8	0.6	-8.1	-10.4	·
CCc1noc(C)c1C(=O)Nc1sc(C(=O)N(C)C)c(C)c1C#N	-1.1	-12.6	-1.0	-1.0	0.7	-1.0	·	·	·
Cc1ccc(CNC(=O)Cn2ccc(NC(=O)OCc3ccccc3)nc2=O)o1	-1.9	-8.2	-1.5	-2.6	5.8	2.0	-4.7	-11.5	·
C=CCn1c(N)cc(=O)nc1SC(C)C(=O)Nc1cccc2ccccc12 (stereo not drawn)	0.7	-17.6	-5.0	-0.2	-6.1	-8.6	-19.4	-18.6	·
COCCOC(=O)c1cc(C(=O)c2cc(Cl)ccc2O)coc1=N	-0.1	55.3*	-3.4	-0.5	1.2	-8.3	-11.4	-15.6	·
COc1cc(C(=O)N/N=C/c2sc(=O)n(-c3ccccc3)c2Cl)cc(OC)c1OC	4.8	50.4*	1.5	0.5	1.1	1.9	-20.9	-17.3	·
C[n+]1ccccc1/C=C/c1cc(Br)ccc1O	0.7	-9.7	-9.3	0.8	-23.7	2.2	·	·	·
C=CCn1c(=O)c(C(=O)Nc2ccccc2C(=O)OCC)c(O)c2ccccc21	6.5	-4.2	-0.8	1.9	3.4	4.4	·	·	·
CC(=O)c1cccc(NC(=O)CCc2nnc3ccc(NCc4ccco4)nn23)c1	5.0	58.8*	8.4	7.0	17.6	3.1	43.0*	-14.8	2.0
CN(C)c1ccc(/C=C2\C(=N)N3N=C(CC(=O)N4CCCC4)SC3=NC2=O)cc1Br	-1.4	57.5*	4.8	0.2	-2.0	5.8	-1.2	-8.7	·
Cc1cccnc1NC(=O)C(C)N1C(=O)c2ccccc2C1=O (stereo not drawn)	0.2	-3.8	2.4	-1.9	-4.5	-2.8	·	·	·
NC(=O)c1ccc(NC(=O)CS(=O)(=O)c2cn(CC(=O)N3CCCCC3)c3ccccc23)cc1	1.4	-6.1	-1.2	-0.5	-2.6	0.0	·	·	·
CCOC(=O)c1c(C)nc2sc3c(=O)[nH]cnc3c2c1-c1ccc(OC)cc1	0.2	-11.7	2.2	-0.9	2.6	9.6	·	·	·
O=c1c2cc(C(F)(F)F)ccc2sn1-c1ccccc1	-3.7	·	-0.1	-1.5	2.9	14.6	·	·	·
COc1cc(NCCCn2ccc(NC(=O)OCc3ccccc3)nc2=O)cc(OC)c1OC	-0.9	-10.9	-22.7	-0.6	-1.3	7.0	-7.4	-8.2	·
SMILES	STEP inh	Scp1 inh	DNMT1 block	LMPTP block	SUMO1 PPI mod	CSN inh	Scp1 confirm	MG interference	Scp-1 Tm shift
Cc1cc(Oc2nc3ccccn3c(=O)c2/C=C(\C#N)C(=O)NC2CCS(=O)(=O)C2)ccc1Cl (stereo not drawn)	-0.1	-3.6	-3.2	-0.4	-21.6	2.8	·	·	·
CC(=O)OCC(=O)C1CCC2C3CC=C4CC(O)CCC4(C)C3CCC12C (stereo not drawn)	-2.7	-11.7	4.6	-0.2	-2.0	1.4	·	·	·
COC(=O)[C@@]1(C)[C@H]2C(=O)N(Cc3ccccc3)C(=O)[C@H]2[C@H]2CN(C)C(=NC3CCCCC3)N21	-0.5	9.2	5.4	-1.4	12.4	-2.6	·	·	·
Cc1ccc(S(=O)(=O)N2CCN(C(=O)/C=C/c3ccco3)CC2)cc1	3.4	70.9*	37.9	3.3	-7.9	17.2	70.6*	-3.8	-4.0
CN(Cc1ccccc1)C(=O)c1ncn(C)c1C(=O)N(C)Cc1ccccc1	-3.3	93.4*	10.8	-0.1	-3.3	-3.1	84.6*	-17.2	-3.5
Cn1nc(C(=O)Nc2ccc(-n3cnnn3)cc2)c2ccccc2c1=O	2.9	99.5*	-1.6	1.3	2.1	0.8	70.1*	-11.2	-26.6
c1ccc2c(c1)nc(N1CCCCCC1)c1ccccc12	-0.4	111.9*	-0.3	2.2	-0.6	-3.6	96.9*	-1.0	-7.2
Cc1ccnc(NS(=O)(=O)c2ccc(NC(=O)Cc3ccc(F)cc3)cc2)n1	-1.5	-0.9	4.1	-2.1	3.1	0.2	·	·	·
O=C(Nc1ccc2nc(-c3cccs3)[nH]c2c1)c1cccs1	1.8	0.0	-2.0	0.3	4.3	3.4	·	·	·
N#Cc1ccccc1N1CCN(C(=O)c2ccc(NC(=O)c3ccc(Br)o3)cc2)CC1	0.8	60.4*	0.7	11.8	10.6	4.5	73.0*	-4.3	-1.1
O=C(COC(=O)c1c2c(nc3ccccc13)/C(=C/c1cccc([N+](=O)[O-])c1)CCC2)NC1CCS(=O)(=O)C1 (stereo not drawn)	-0.1	1.6	-16.3	0.4	-13.8	-11.1	·	·	·
CCCc1c(C(=O)N/N=C/c2ccc(C)s2)nnn1-c1nonc1N	12.3	60.9*	25.3	29.0	-2.2	1.2	26.5	-6.5	·
O=C(N/N=C/c1ccc2c(c1)OCO2)c1ccc(COCC(F)(F)C(F)F)cc1	9.0	72.1*	7.1	24.8	5.6	-1.9	77.0*	-10.9	-11.9
COc1ccccc1-c1oc2ccccc2c1C#CC1(O)CCCCC1	-1.2	89.1*	-5.4	1.3	0.4	2.4	7.9	-20.2	·
